This is an account of results in ChEMBL document CHEMBL3351823, “Synthesis and biological evaluations of new analogs of 2-methoxyestradiol: inhibitors of tubulin and angiogenesis” (Eur J Med Chem, 2014).

The source made the active and inactive calls. No cut-off for these calls is given here.

The first assay deals with K562. Put plainly: Anticancer activity against human K562 cells assessed as cell growth inhibition after 5 days by MTT assay. Format: functional, cell-based. To be noted: K562, 120 h. An outline of the steps: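 Compounds dissolved in DMSO and serially diluted in medium. Equal volume added to cells at about 40,000 cells/ml, set by doubling time. K562 grown in RPMI with 2-mercaptoethanol, L-glutamine and 10% FCS, no antibiotics. Drug-free wells served as control. Growth read on a plate reader; IC50 taken graphically as % of control growth. Three experiments run in duplicate.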
(In general: Tetrazolium assays rely on reduction of a dye to a coloured formazan, in cell work by metabolically active cells.)
One may read the IC50 as the concentration that inhibits the measured activity by half. `COc1cc2c(cc1O)CC[C@@H]1[C@@H]2CC[C@]2(C)[C@@H](c3ccc4ccncc4c3)CC[C@@H]12`: the 50% inhibitory concentration (IC50) was greater than 10000 nM.

With `COc1cc2c(cc1O)CC[C@@H]1[C@@H]2CC[C@]2(C)[C@@H](c3ccncc3)CC[C@@H]12`, the half-inhibitory concentration (IC50) is 1400 nM.

As for `COc1cc2c(cc1O)CC[C@@H]1[C@@H]2CC[C@]2(C)[C@@H](c3cncc4c3CCCC4)CC[C@@H]12`, the half-maximal inhibitory concentration (IC50) was 500 nM.

On to `COc1cc2c(cc1O)CC[C@@H]1[C@@H]2CC[C@]2(C)[C@@H](c3cccnc3)CC[C@@H]12`, for which the half-inhibitory concentration (IC50) turned out to be 1100 nM.

Turning to `COc1cc2c(cc1O)CC[C@@H]1[C@@H]2CC[C@]2(C)[C@@H](c3ccc4cnccc4c3)CC[C@@H]12`, the IC50 came out at 700 nM.

Turning to `COc1cc2c(cc1O)CC[C@@H]1[C@@H]2CC[C@]2(C)C(c3ccc4cnccc4c3)=CC[C@@H]12`, the 50% inhibitory concentration (IC50) was 400 nM.

With `COc1cc2c(cc1O)CC[C@@H]1[C@@H]2CC[C@]2(C)C(c3cccc4ncccc34)=CC[C@@H]12`, the IC50 was 1100 nM.

As for `COc1cc2c(cc1O)CC[C@@H]1[C@@H]2CC[C@]2(C)C(c3ccncc3)=CC[C@@H]12`, the IC50 was determined as 900 nM.

Tested on in a further assay: not listed separately
Nature of the assay: Antiangiogenic activity in BAECs after 18 hrs by extracellular matrix assay. It counts as functional, Bos taurus. The conditions noted are these: baec. An outline of the steps:
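Extracellular matrix thawed at 4 °C, 50 µl per well, set 10 min at 37 °C. Solid wells incubated 30 min with BAECs (30,000 cells/well), then given analogs at the same concentration. IC50 from three experiments run in duplicate.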
For the compound `COc1cc2c(cc1O)CC[C@@H]1[C@@H]2CC[C@]2(C)[C@@H](c3ccc4ccncc4c3)CC[C@@H]12`, 3300 nM corresponded to half-maximal inhibition (IC50).

As to `COc1cc2c(cc1O)CC[C@@H]1[C@@H]2CC[C@]2(C)[C@@H](c3ccncc3)CC[C@@H]12`, the IC50 worked out at 4200 nM.

Consider `COc1cc2c(cc1O)CC[C@@H]1[C@@H]2CC[C@]2(C)[C@@H](c3cncc4c3CCCC4)CC[C@@H]12`, for which the IC50 is 1100 nM.

`COc1cc2c(cc1O)CC[C@@H]1[C@@H]2CC[C@]2(C)[C@@H](c3cccnc3)CC[C@@H]12` had an IC50 of 5200 nM.

As for `COc1cc2c(cc1O)CC[C@@H]1[C@@H]2CC[C@]2(C)[C@@H](c3ccc4cnccc4c3)CC[C@@H]12`, the concentration for half-maximal inhibition (IC50) is 600 nM.

`COc1cc2c(cc1O)CC[C@@H]1[C@@H]2CC[C@]2(C)C(c3ccc4cnccc4c3)=CC[C@@H]12`: the concentration for half-maximal inhibition (IC50) was found to be 700 nM.

As to `COc1cc2c(cc1O)CC[C@@H]1[C@@H]2CC[C@]2(C)C(c3cccc4ncccc34)=CC[C@@H]12`, inhibition was half-maximal at 2000 nM (IC50).

`COc1cc2c(cc1O)CC[C@@H]1[C@@H]2CC[C@]2(C)C(c3ccncc3)=CC[C@@H]12`: the IC50 was 600 nM.

Tested on in the next assay: not listed separately
Nature of the assay: Anticancer activity against human OVCAR3 cells assessed as cell growth inhibition after 5 days by MTT assay. Format: functional, cell-based. The conditions noted are these: OVCAR-3, 120 h.
For `COc1cc2c(cc1O)CC[C@@H]1[C@@H]2CC[C@]2(C)[C@@H](c3ccc4ccncc4c3)CC[C@@H]12`, the IC50 was greater than 10000 nM.

Turning to `COc1cc2c(cc1O)CC[C@@H]1[C@@H]2CC[C@]2(C)[C@@H](c3ccncc3)CC[C@@H]12`, the half-inhibitory concentration (IC50) is 1000 nM.

For the compound `COc1cc2c(cc1O)CC[C@@H]1[C@@H]2CC[C@]2(C)[C@@H](c3cncc4c3CCCC4)CC[C@@H]12`, the IC50 came out at 400 nM.

`COc1cc2c(cc1O)CC[C@@H]1[C@@H]2CC[C@]2(C)[C@@H](c3cccnc3)CC[C@@H]12`: the concentration for half-maximal inhibition (IC50) stood at 800 nM.

Turning to `COc1cc2c(cc1O)CC[C@@H]1[C@@H]2CC[C@]2(C)[C@@H](c3ccc4cnccc4c3)CC[C@@H]12`, the concentration for half-maximal inhibition (IC50) came to 500 nM.

`COc1cc2c(cc1O)CC[C@@H]1[C@@H]2CC[C@]2(C)C(c3ccc4cnccc4c3)=CC[C@@H]12`: the IC50 worked out at 200 nM.

Take `COc1cc2c(cc1O)CC[C@@H]1[C@@H]2CC[C@]2(C)C(c3cccc4ncccc34)=CC[C@@H]12`: the 50% inhibitory concentration (IC50) is 1200 nM.

On to `COc1cc2c(cc1O)CC[C@@H]1[C@@H]2CC[C@]2(C)C(c3ccncc3)=CC[C@@H]12`, for which the 50% inhibitory concentration (IC50) came out at 1200 nM.

In the next assay the target is Tubulin (Sus scrofa, UniProt P02554+P02550). Put plainly: Inhibition of porcine brain tubulin polymerization after 60 mins.
Conditions: not given
An outline of the steps:
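Wells pre-chilled at 4 °C for 30 min. Mixture of Mes buffer pH 6.6 with MgCl2, GTP, tubulin (50 µl of 11 mg/ml in Mes buffer) and test compound in DMSO. Absorbance recorded at 25 °C over 60 min. Change in optical density compared with untreated controls.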
For the compound `COc1cc2c(cc1O)CC[C@@H]1[C@@H]2CC[C@]2(C)[C@@H](c3ccc4ccncc4c3)CC[C@@H]12`, the IC50 was greater than 10 µM.

Consider `COc1cc2c(cc1O)CC[C@@H]1[C@@H]2CC[C@]2(C)[C@@H](c3ccncc3)CC[C@@H]12`, for which the 50% inhibitory concentration (IC50) is 5.8 µM.

In the case of `COc1cc2c(cc1O)CC[C@@H]1[C@@H]2CC[C@]2(C)[C@@H](c3cncc4c3CCCC4)CC[C@@H]12`, the half-maximal inhibitory concentration (IC50) stood at 2.5 µM.

`COc1cc2c(cc1O)CC[C@@H]1[C@@H]2CC[C@]2(C)[C@@H](c3cccnc3)CC[C@@H]12` showed a 50% inhibitory concentration (IC50) of 5.1 µM.

As to `COc1cc2c(cc1O)CC[C@@H]1[C@@H]2CC[C@]2(C)[C@@H](c3ccc4cnccc4c3)CC[C@@H]12`, the 50% inhibitory concentration (IC50) amounted to 2.1 µM.

As to `COc1cc2c(cc1O)CC[C@@H]1[C@@H]2CC[C@]2(C)C(c3ccc4cnccc4c3)=CC[C@@H]12`, the IC50 worked out at 2.2 µM.

Regarding `COc1cc2c(cc1O)CC[C@@H]1[C@@H]2CC[C@]2(C)C(c3cccc4ncccc34)=CC[C@@H]12`, the IC50 was 3.1 µM.

With `COc1cc2c(cc1O)CC[C@@H]1[C@@H]2CC[C@]2(C)C(c3ccncc3)=CC[C@@H]12`, the IC50 was determined as 4.1 µM.

Tested on in a further assay: not listed separately
Nature of the assay: Anticancer activity against human WM35 cells assessed as cell growth inhibition after 5 days by MTT assay. It counts as functional, cell-based. The conditions noted are these: WM35, 120 h.
On to `COc1cc2c(cc1O)CC[C@@H]1[C@@H]2CC[C@]2(C)[C@@H](c3ccc4ccncc4c3)CC[C@@H]12`, for which the IC50 was greater than 10000 nM.

In the case of `COc1cc2c(cc1O)CC[C@@H]1[C@@H]2CC[C@]2(C)[C@@H](c3ccncc3)CC[C@@H]12`, the IC50 stood at 1600 nM.

Regarding `COc1cc2c(cc1O)CC[C@@H]1[C@@H]2CC[C@]2(C)[C@@H](c3cncc4c3CCCC4)CC[C@@H]12`, the half-maximal inhibitory concentration (IC50) was found to be 900 nM.

For the compound `COc1cc2c(cc1O)CC[C@@H]1[C@@H]2CC[C@]2(C)[C@@H](c3cccnc3)CC[C@@H]12`, the IC50 was 1900 nM.

For the compound `COc1cc2c(cc1O)CC[C@@H]1[C@@H]2CC[C@]2(C)[C@@H](c3ccc4cnccc4c3)CC[C@@H]12`, the IC50 turned out to be 900 nM.

Consider `COc1cc2c(cc1O)CC[C@@H]1[C@@H]2CC[C@]2(C)C(c3ccc4cnccc4c3)=CC[C@@H]12`, for which the concentration for half-maximal inhibition (IC50) was 1000 nM.

As for `COc1cc2c(cc1O)CC[C@@H]1[C@@H]2CC[C@]2(C)C(c3cccc4ncccc34)=CC[C@@H]12`, the 50% inhibitory concentration (IC50) worked out at 2900 nM.

`COc1cc2c(cc1O)CC[C@@H]1[C@@H]2CC[C@]2(C)C(c3ccncc3)=CC[C@@H]12`: the IC50 turned out to be 1000 nM.

The target in a further assay is T1, Estrogen receptor (Homo sapiens) (UniProt P03372).
T1 sequence (whole entry): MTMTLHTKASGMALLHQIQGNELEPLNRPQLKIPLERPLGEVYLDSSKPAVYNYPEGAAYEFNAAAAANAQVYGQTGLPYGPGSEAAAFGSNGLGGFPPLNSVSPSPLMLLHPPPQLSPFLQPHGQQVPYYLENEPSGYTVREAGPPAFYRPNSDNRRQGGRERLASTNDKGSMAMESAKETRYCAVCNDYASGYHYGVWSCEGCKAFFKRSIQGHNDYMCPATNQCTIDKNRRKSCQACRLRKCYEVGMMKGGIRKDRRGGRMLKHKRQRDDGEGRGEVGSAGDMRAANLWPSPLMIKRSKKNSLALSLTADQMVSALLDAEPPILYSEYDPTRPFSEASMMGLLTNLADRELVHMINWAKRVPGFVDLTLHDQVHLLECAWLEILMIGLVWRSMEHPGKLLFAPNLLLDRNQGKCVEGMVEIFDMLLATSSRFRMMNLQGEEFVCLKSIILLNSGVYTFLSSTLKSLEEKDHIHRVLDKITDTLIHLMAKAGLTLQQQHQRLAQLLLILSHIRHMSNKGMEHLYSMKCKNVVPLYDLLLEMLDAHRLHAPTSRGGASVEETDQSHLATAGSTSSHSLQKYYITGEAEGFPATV
Put plainly: Agonist activity at estrogen receptor (unknown origin) expressed in rat PC12 cells coexpressing ER-luc at 10 uM after 24 hrs. Format: cell-based. To be noted: PC-12. An outline of the steps: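 PC-12 cells plated at 7 × 10⁴ cells/ml, 37 °C, 5% CO₂; co-transfected with ERE-luc and ER one day after plating (liposome complexes in serum-free DMEM, serum medium restored after 3 h). Treated next day for 24 h; 0.1% DMSO solvent control, 17-β-estradiol positive control. Luciferase read with 1 mM luciferin, normalised to Renilla; 2 independent experiments, n = 3–5.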
`COc1cc2c(cc1O)CC[C@@H]1[C@@H]2CC[C@]2(C)[C@@H](c3cncc4c3CCCC4)CC[C@@H]12`: the outcome was inactive.

On to `COc1cc2c(cc1O)CC[C@@H]1[C@@H]2CC[C@]2(C)[C@@H](c3cccnc3)CC[C@@H]12`, for which the outcome was inactive.
